Source: PubChem BioAssay (several laboratories)
A selection: hits, their analogues and other compounds. The true share with any hit is near 3.7%.
UPR CHOP act: activators of apoptotic arm of unfolded protein response (CHOP); CHO-CHOP luciferase reporter, UPR activation, luminescence; percent of tunicamycin response over DMSO baseline; activation, % at 10 µM; actives 0.34% (n = 330,000);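 active means at 10 µM dose, activation of 40% or more, normalized to positive control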
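measured by = luciferase luminescence | assay system = CHO-CHOP cells, stable luciferase reporter of PERK-eIF2a-CHOP signalling | amount = 500 reporter cells seeded per well | timing = 6 h compound exposure at 37 °C after overnight seeding | controls = positive tunicamycin 10 µg/mL, negative DMSO alone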
MDM2 E3 inh: inhibitors of human Mdm2 E3 ubiquitin ligase; Q00987; actives 0.11% (n = 210,000); AID 1230; cell-based MDM2 ubiquitination luciferase reporter, 2 h; 0 = plate control, 100 = twice control, blank-subtracted; signal enhancement, % at 5 µM;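 active means signal enhancement of 30% or more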;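 further: luminescence tracks abundance of the self-degrading MDM2-luciferase fusion protein; higher signal means inhibition of MDM2 E3 ligase activity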
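Assay system: stable mammalian line carrying autodegrading MDM2–luciferase fusion reporter; Input: 2000 cells in each well; Compound dosing: single-point 5 µM; Schedule: 2 h compound exposure at 37 °C; Signal: SteadyLite luciferase luminescence after 15 min room-temperature reagent incubation; Evaluation: % luminescence enhancement versus blank-corrected plate control mean; Benchmarks: plate controls and plate blanks.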
Mdm2 MdmX PPI: human Mdm2/MdmX binding inhibition; actives 3% (n = 330,000); inhibition, % at 8 µM; SaOS-2 split-luciferase Mdm2/MdmX complementation, luminescence;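 active means inhibition of at least 50% at 8 µM in the primary screen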
UPR XBP1 act: adaptive UPR (XBP1) activation; CHO-XBP1 luciferase reporter, IRE1-XBP1 UPR activation, luminescence; percent of tunicamycin response, DMSO as zero; activation, % at 20 µM; actives 0.33% (n = 330,000); AID 463104;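 active means versus positive control, 20 µM dose yields 30% or more activation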
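Material: CHO cell line with stable XBP1 luciferase reporter; buffer or medium: F12 medium containing 10% fetal bovine serum; compound: single point, 20 µM final compound, 1% DMSO; incubation: 6 h treatment, 37 °C; measured by: glow luminescence from Steady-Glo reagent; evaluation: activation, % of tunicamycin; control set: tunicamycin high, DMSO low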
Beta2AR agonist: activates human beta-2 adrenergic receptor causing internalization. P07550. Am2.2-beta2AR cells, FAP receptor internalization, flow cytometry. response, % (concentration not given with the values). actives 0.43% (n = 340,000). AID 504454;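 active means response above a set limit, near 3 SD of response in nonfluorescent compounds, cut at about 42% in these data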
Target sequence (P07550 whole entry, looked up): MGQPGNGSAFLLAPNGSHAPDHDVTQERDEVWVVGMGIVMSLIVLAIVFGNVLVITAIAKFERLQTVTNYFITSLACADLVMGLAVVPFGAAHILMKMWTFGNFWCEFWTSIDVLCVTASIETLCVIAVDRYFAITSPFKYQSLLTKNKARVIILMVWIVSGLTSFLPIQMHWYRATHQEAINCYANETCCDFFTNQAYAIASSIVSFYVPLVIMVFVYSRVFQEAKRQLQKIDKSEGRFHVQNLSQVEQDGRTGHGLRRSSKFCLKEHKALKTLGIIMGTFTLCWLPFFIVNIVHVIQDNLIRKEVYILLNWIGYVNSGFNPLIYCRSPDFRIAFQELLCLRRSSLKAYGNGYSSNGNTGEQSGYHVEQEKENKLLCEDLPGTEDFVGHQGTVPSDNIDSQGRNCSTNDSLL
Dynein cargo inh: dynein cargo transport inhibition; 3617.4 mouse cells, GR-EGFP nuclear translocation imaging; test concentration mostly 20 µM; stimulated with dexamethasone, 1 µM; active compounds read low; z-score, hits read low; actives 0.47% (n = 220,000);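 active means plate z-score of nuclear minus cytoplasmic receptor signal below a set negative limit, without overly bright fluorescence or cell loss, cut at about -3.5 in these data, passing the limit was not always enough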;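 further: z-score of nuclear minus cytoplasmic ring GR-EGFP intensity difference per well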
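Buffer or medium: Induction medium lacking tetracycline, stripped serum | Also added: Dexamethasone agonist, 1.0 µM final, for 30 min | Timing: 48 h induction, 1 h compound, 30 min dex at 37 °C | Detection: Formaldehyde fixation, Hoechst nuclear stain, 10x automated fluorescence imaging | Measure: Nuclear versus cytoplasmic GR-EGFP signal, averaged per well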
Mdm2-MdmX conf: confirmation of human Mdm2/MdmX interaction inhibitors | inhibition, % at 8 µM | shares compounds with Mdm2 MdmX PPI | Mdm2-MdmX binding, luminescent assay | actives 55% (n = 10,000) | AID 489028; in the data active means inhibition above about 40%
FLuc counter: inhibits full-length luciferase, flagging false Mdm2/MdmX hits | SaOS-2 full-length luciferase counterscreen, luminescence | actives 77% (n = 6,200) | inhibition, % at 8 µM | AID 504607 | shares compounds with Mdm2 MdmX PPI;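 active means mean inhibition at 8 µM reaching about 37%, which flags the compound as non-specific, limit read from the data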;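 further: p53-null SaOS-2 cells with luciferase driven by a doxycycline-inducible promoter; compound on cells about two nights before reading with doxycycline added after day one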
Hits are given with their value; - = inactive; . = no result given.

SMILES	UPR CHOP act	MDM2 E3 inh	Mdm2 MdmX PPI	UPR XBP1 act	Beta2AR agonist	Dynein cargo inh	Mdm2-MdmX conf	others
Cc1ccc(/C(=N\O)c2oc3c(C)c4oc(=O)cc(C)c4cc3c2C)cc1	-	-	74	-	-	-	-
CN(C(=O)c1ccc(NC(=O)C2CCN(C(=O)OC(C)(C)C)CC2)cc1)C1CC1	-	.	-	-	-	.	.
Cc1sc(N/N=C/c2cccnc2)nc1-c1ccccc1	-	-	59	-	-	-	62	FLuc counter=74
CCOC(=O)C(C)Oc1cccc2c(=O)n(CC(=O)NCCc3ccccc3)ccc12 (centres undefined)	-	-	-	-	-	-	.
COc1cccc(CN2CCNC(=O)C2CC(=O)NCCCC2CCCC2)c1OC (centres undefined)	-	.	-	-	-	.	.
O=C(Cn1cnc2ccccc2c1=O)Nc1ccc(S(=O)(=O)N2CCOCC2)cc1	-	-	-	-	-	-	.
O=C(COC(=O)/C=C/c1ccc([N+](=O)[O-])cc1)NCC1CCCCC1	-	.	-	-	-	.	.
Cc1cc(O)c2c(c1O)C(=O)[C@]13C(=C2O)C(=O)[C@@H]2[C@@H](O)[C@H]1[C@@H]1[C@H](O)[C@H]3C(=O)C3=C(O)c4c(O)cc(C)c(O)c4C(=O)[C@]312	-	.	87	-	-	.	85	FLuc counter=-
O=C(Nc1ccc(F)cc1)c1ccc2c(=O)n(CC3CCCO3)c(=S)[nH]c2c1 (centres undefined)	-	.	-	-	-	.	.
Cc1cc(N)n(-c2ccccn2)n1	-	-	-	-	-	-	.
CC(=O)c1cc(CN2CCC(n3nccc3NC(=O)c3ccccc3)CC2)cs1	-	.	-	-	-	.	.
COc1ccc(-c2nc3cc(C)ccn3c2NCc2ccc3c(c2)OCO3)cc1	-	-	-	-	-	-	.
CCc1ccc(-c2cc(C)no2)cc1S(=O)(=O)N1CCN(c2cc(C)ccc2C)CC1	-	.	-	-	-	.	.
CC(=O)N1CCN(c2ccc(NC(=O)c3ccc4c(c3)OCCO4)cc2Cl)CC1	-	-	-	-	-	-	.
CC[C@]12c3[nH]c4ccc(Cl)cc4c3CCN1C(=O)[C@@H](CC(=O)NC/C=C(\C)CCC=C(C)C)C[C@@H]2C(=O)N1CCN(C(=O)C2CC2)CC1	-	.	69.7	-	-	.	-	FLuc counter=71.3
Cc1ccc(NC(=O)CCC(=O)N/N=C/c2ccccc2O)cc1	-	.	-	-	-	.	.
Cc1ccc(S(=O)(=O)Nc2ccc3c(c2)CC(=O)N([C@H](C)CO)C[C@@H](C)[C@H](CN(C)Cc2ccc(-c4ccccc4)cc2)O3)cc1	-	.	82	-	-	.	-	FLuc counter=63
CN(C)C1CCN(Cc2cc(COCc3ccccc3)c3cccnc3c2O)C1 (centres undefined)	-	.	67	-	-	.	71	FLuc counter=-
CC(C(=O)NC1(C#N)CCCCC1)N(C)CC(=O)Nc1ccc(Cl)c(Cl)c1 (centres undefined)	-	.	-	-	-	.	.
COC(=O)Nc1ccc(S(=O)(=O)N2c3ccccc3CCC2C)cc1 (centres undefined)	-	-	58	-	-	-	63	FLuc counter=60
c1csc(CNc2ncnc3ccc(-c4ccoc4)cc23)c1	-	.	65.4	-	-	.	66.5	FLuc counter=-
CC(C)Cc1ccc(C(C)C(N)=NCCc2ccccc2)cc1 (centres undefined)	-	.	81	-	-	.	72	FLuc counter=48
Cc1ccc(-n2nc3c(=O)n(CCCC(=O)N4CCC(C(N)=O)CC4)nc(C)c3c2C)cc1	-	.	-	-	-	.	.
O=C(CCCCCCCC(=O)c1ccccc1)c1ccccc1	-	-	-	-	-	-	.
Cc1noc(/C=C/N(C)C)c1S(=O)(=O)N1CCCC(C(=O)Nc2ccc(F)cc2F)C1 (centres undefined)	-	.	-	-	-	.	.
SMILES	UPR CHOP act	MDM2 E3 inh	Mdm2 MdmX PPI	UPR XBP1 act	Beta2AR agonist	Dynein cargo inh	Mdm2-MdmX conf	others
Cc1cc(/C=N/n2cnnc2)c(C)n1-c1ccc(OCc2ccc(Cl)cc2Cl)cc1	-	-	74	-	-	-	-
Cc1ccc(-n2nc3c(c2NC(=O)c2ccc(F)c(F)c2)CS(=O)(=O)C3)cc1	-	.	-	-	-	.	.
CN(c1ncnc(N)c1[N+](=O)[O-])C1CCS(=O)(=O)C1 (centres undefined)	-	-	51.1	-	-	-	43.6	FLuc counter=39.6
O=C(Cc1ccc(N2CCNC2=O)cc1)N1CCCC(Nc2cccc(F)c2)C1 (centres undefined)	-	.	60	-	-	.	60	FLuc counter=62
O=C(CC1Sc2ccccc2NC1=O)NNc1ccc(F)cc1 (centres undefined)	.	.	.	.	-	.	.
CN(C)/C=C/c1c([N+](=O)[O-])c2ccc(O)cc2n1-c1ccccc1	-	-	61	-	-	-	68	FLuc counter=54
Cc1ccc(Cn2nnnc2CN2CCC(c3nc4ccc(Cl)cc4[nH]3)CC2)cc1	-	-	58	-	-	-	-	FLuc counter=46
Cc1ccc(C)c(S(=O)(=O)N2CCCOC2CNC(=O)C(=O)NCc2ccccn2)c1 (centres undefined)	-	.	-	-	-	.	.
CCN(CC)c1ccc(/C=N/Nc2nc(C)cc(=O)[nH]2)c(O)c1	-	-	63.7	-	-	-	80.4	FLuc counter=-
COCC(C)n1c(C)cc(C(=O)COC(=O)c2cc(=O)[nH]c3ccccc23)c1C (centres undefined)	-	.	58	-	-	.	68	FLuc counter=97
CCOc1ccccc1N1CCN(C(=O)c2cc(-c3cccnc3)nc3c(Cl)cccc23)CC1	-	.	88	-	-	.	83	FLuc counter=52
CCCCN(C(=O)c1cccc(S(=O)(=O)N2CCN(C)CC2)c1)c1c(N)n(CCC)c(=O)[nH]c1=O	-	.	-	-	-	.	.
Cc1cc(Br)ccc1NC(=O)c1sc2ncnc(N3CCN(c4ccccn4)CC3)c2c1C	-	.	59	-	-	.	49	FLuc counter=59
CCN1C(=O)c2cccc3c(NC(=O)C(C)(C)C)ccc1c23	-	-	-	-	-	-	.
Cc1ccc(C)n1CCN1CCN(C(=O)CC#N)CC1	-	-	-	-	-	-	.
O=C(O)CN1C(=O)C(=O)N(Cc2ccc(Cl)c(Cl)c2)C1=O	-	.	-	-	-	.	.
COc1ccc2[nH]c3c(c2c1)CCN1C(=O)C(CC(=O)NCC24CC5CC(CC(C5)C2)C4)C[C@H](C(=O)N2CCCCC2)[C@@]31C (some centres undefined)	-	.	-	-	-	.	.
c1ccc(C[C@H]2CN=C(Nc3ccccc3)N2CCC2CCCC2)cc1	-	.	-	-	-	.	.
CN1CC(=O)N2C(c3ccc(Cl)cc3)c3[nH]c4ccccc4c3C[C@H]2C1=O (some centres undefined)	-	.	52	-	-	.	-
COc1ccc(-n2cc(CNC3CCN(C)CC3)c(-c3cccc(F)c3)n2)cc1	-	-	66	-	-	-	57	FLuc counter=41
CCCCC(=O)NC(c1ccc(N(C)C)cc1)c1ccc2cccnc2c1O (centres undefined)	-	.	75	-	-	.	86	FLuc counter=-
O=C(Cc1ccc(NC(=O)C2CCCN(C(=O)C3CC3)C2)cc1)Nc1ccc(C(=O)N2CCOCC2)cc1 (centres undefined)	.	.	.	.	-	.	.
Cc1ccc2c(c1)sc(-c1ccc(N(C)C)cc1)[n+]2C	-	.	79	-	-	.	79	FLuc counter=47
Cc1ccc2oc(=O)c3cc(C(=O)NCCCN4CCCCCC4)sc3c2c1	-	.	-	-	-	.	.
